One assay has as its system Mtb H37Rv strain. Briefly: Anti-TB activity, Microplate Alamar Blue Assay. The following applies: MABA, triplicates. In kind it is cell-based, Mycobacterium tuberculosis.
In the next assay the test system is HEK293T cells. Briefly: Cytotoxicity studies on HEK293T cell line. In kind it is cell-based, human. The note with it: for Selective index (SI): HEK293T IC50 versus MIC against Mtb H37Rv; for IC50: Homo sapiens, HEK-293T, read-out: IC50 (HEK293T). The method in brief:
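Normal human embryonic kidney HEK293T cells were exposed to test compounds over a dose range of 7 to 2000 μM, and cell proliferation was read as OD at 450 nm to give IC50.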

In a further assay the test system is Mtb H37Rv. The note with it: cited from earlier work.
Where [1] appears, read: Mycobacterium tuberculosis, H37RV.

For “2-(4-(Phenylglycyl) piperazin-1-yl)-1,8-naphthyridine-3-carbonitrile [ANC-1]”, the MIC in the assay on Mtb H37Rv strain stood at 25 µg/mL; with Mtb H37Rv strain (value in brackets), 67.12 µM.
With `N#Cc1cc2cccnc2nc1N1CCN(CC(=O)Nc2ccccc2)CC1` [ANA-1, 2-(4-(3-Cyano-1,8-naphthyridin-2-yl)piperazin-1-yl)-N-phenylacetamide], in the assay with HEK293T cells, the “Selective index (SI)” value was 17 and the IC50 is 580 ± 20.2 µM. In the assay on Mtb H37Rv strain (setting [1]), the MIC is 12.5 µg/mL.
In the assay with Mtb H37Rv strain (setting [1]), `CCc1ccc(NC(=O)CN2CCN(c3nc4ncccc4cc3C#N)CC2)cc1` [ANA-2, 2-(4-(3-Cyano-1,8-naphthyridin-2-yl)piperazin-1-yl)-N-(4-ethylphenyl)acetamide] gave an MIC of 25 µg/mL.
Still for that read-out and setting: the figure for `Cc1ccc(NC(=O)CN2CCN(c3nc4ncccc4cc3C#N)CC2)cc1C` [ANA-3, 2-(4-(3-Cyano-1,8-naphthyridin-2-yl)piperazin-1-yl)-N-(3,4-dimethylphenyl)acetamide] is 25 µg/mL; for `N#Cc1cc2cccnc2nc1N1CCN(CC(=O)Nc2ccc(F)cc2)CC1` [ANA-4, 2-(4-(3-Cyano-1,8-naphthyridin-2-yl)piperazin-1-yl)-N-(4-fluorophenyl)acetamide] it is 25 µg/mL.
Same read-out and setting: with `N#Cc1cc2cccnc2nc1N1CCN(CC(=O)Nc2ccc(Br)cc2)CC1` [ANA-5, N-(4-Bromophenyl)-2-(4-(3-cyano-1,8-naphthyridin-2-yl)piperazin-1-yl)acetamide] the figure was 25 µg/mL.
In the case of `N#Cc1cc2cccnc2nc1N1CCN(CC(=O)Nc2ccccc2F)CC1` [ANA-6, 2-(4-(3-Cyano-1,8-naphthyridin-2-yl)piperazin-1-yl)-N-(2-fluorophenyl)acetamide], in the assay with HEK293T cells, the “Selective index (SI)” value amounted to 23 and the IC50 came out at 753 ± 7.63 µM. For the same compound, the MIC in the assay with Mtb H37Rv strain (setting [1]) was determined as 12.5 µg/mL.
For `N#Cc1cc2cccnc2nc1N1CCN(CC(=O)Nc2ccccc2[N+](=O)[O-])CC1` [ANA-7, 2-(4-(3-Cyano-1,8-naphthyridin-2-yl)piperazin-1-yl)-N-(2-nitrophenyl)acetamide], in the assay with HEK293T cells, the “Selective index (SI)” value is listed as 19 and the IC50 came to 571.2 ± 4.45 µM. Besides, in the assay on Mtb H37Rv strain (setting [1]), it took 12.5 µg/mL to inhibit growth (MIC).
The compound `N#Cc1cc2cccnc2nc1N1CCN(CC(=O)Nc2cccc(C(F)(F)F)c2)CC1` [ANA-8, 2-(4-(3-Cyano-1,8-naphthyridin-2-yl)piperazin-1-yl)-N-(3(trifluoromethyl)phenyl)acetamide] registered a minimum inhibitory concentration (MIC) in the assay with Mtb H37Rv strain (setting [1]) of 12.5 µg/mL.
Same read-out and setting: the figure for `N#Cc1cc2cccnc2nc1N1CCN(CC(=O)Nc2ccc(F)c(F)c2)CC1` [ANA-9, 2-(4-(3-Cyano-1,8-naphthyridin-2-yl)piperazin-1-yl)-N-(3,4-difluorophenyl)acetamide] is 25 µg/mL.
The compound `N#Cc1cc2cccnc2nc1N1CCN(CC(=O)Nc2cccc([N+](=O)[O-])c2)CC1` [ANA-10, 2-(4-(3-Cyano-1,8-naphthyridin-2-yl)piperazin-1-yl)-N-(3-nitrophenyl)acetamide] displayed an MIC in the assay on Mtb H37Rv strain (setting [1]) of 12.5 µg/mL.
As to `N#Cc1cc2cccnc2nc1N1CCN(CC(=O)Nc2ccc([N+](=O)[O-])cc2)CC1` [ANA-11, 2-(4-(3-Cyano-1,8-naphthyridin-2-yl)piperazin-1-yl)-N-(4-nitrophenyl)acetamide], the lowest concentration to inhibit growth with Mtb H37Rv strain (setting [1]) (MIC) was 25 µg/mL.
Regarding `N#Cc1cc2cccnc2nc1N1CCN(C(=O)c2ccc([N+](=O)[O-])o2)CC1` [ANA-12, 2-(4-(5-Nitrofuran-2-carbonyl)piperazin-1-yl)-1,8-naphthyridine-3-carbonitrile], in the assay on HEK293T cells, the “Selective index (SI)” value worked out at 27 and the IC50 came out at 451 ± 20.2 µM. The same compound showed an MIC in the assay with Mtb H37Rv strain (setting [1]) of 6.25 µg/mL.
The matching figures for `CCc1ccc(NCC(=O)N2CCN(c3nc4ncccc4cc3C#N)CC2)cc1` [ANC-2, 2-(4-((4-Ethylphenyl)glycyl)piperazin-1-yl)-1,8-naphthyridine-3-carbonitrile]: 11, 330 ± 3.4 µM and 12.5 µg/mL.
As for `Cc1ccc(NCC(=O)N2CCN(c3nc4ncccc4cc3C#N)CC2)cc1C` [ANC-3, 2-(4-((3,4-Dimethylphenyl)glycyl)piperazin-1-yl)-1,8-naphthyridine-3-carbonitrile], it took 50 µg/mL to inhibit growth with Mtb H37Rv strain (setting [1]) (MIC).
Still for that read-out and setting: the figure for `N#Cc1cc2cccnc2nc1N1CCN(C(=O)CNc2ccc(F)cc2)CC1` [ANC-5, 2-(4-((4-Fluorophenyl)glycyl)piperazin-1-yl)-1,8-naphthyridine-3-carbonitrile] is 25 µg/mL; for `N#Cc1cc2cccnc2nc1N1CCN(C(=O)CNc2ccc(Cl)cc2)CC1` [ANC-6, 2-(4-((4-Chlorophenyl)glycyl)piperazin-1-yl)-1,8-naphthyridine-3-carbonitrile] it is 25 µg/mL.
Still for that read-out and setting: with `N#Cc1cc2cccnc2nc1N1CCN(C(=O)CNc2ccc(Br)cc2)CC1` [ANC-7, 2-(4-((4-Bromophenyl)glycyl)piperazin-1-yl)-1,8-naphthyridine-3-carbonitrile] the figure was 25 µg/mL; with `N#Cc1cc2cccnc2nc1N1CCN(C(=O)CNc2ccccc2F)CC1` [ANC-8, 2-(4-((2-Fluorophenyl)glycyl)piperazin-1-yl)-1,8-naphthyridine-3-carbonitrile], 25 µg/mL; with `N#Cc1cc2cccnc2nc1N1CCN(C(=O)CNc2ccccc2I)CC1` [ANC-9, 2-(4-((2-Iodophenyl)glycyl)piperazin-1-yl)-1,8-naphthyridine-3-carbonitrile], 25 µg/mL.
Still for that read-out and setting: the figure for `N#Cc1cc2cccnc2nc1N1CCN(C(=O)CNc2ccc(Br)cc2[N+](=O)[O-])CC1` [ANC-10, 2-(4-((4-Bromo-2-nitrophenyl)glycyl)piperazin-1-yl)-1,8-naphthyridine-3-carbonitrile] is over 50 µg/mL; for `N#Cc1cc2cccnc2nc1N1CCN(C(=O)CNc2cccc(Cl)c2)CC1` [ANC-11, 2-(4-((3-Chlorophenyl)glycyl)piperazin-1-yl)-1,8-naphthyridine-3-carbonitrile] it is 50 µg/mL.
In the assay on Mtb H37Rv strain (setting [1]), `N#Cc1cc2cccnc2nc1N1CCN(C(=O)CNc2cccc(C(F)(F)F)c2)CC1` [ANC-12, 2-(4-((3-(Trifluoromethyl)phenyl)glycyl)piperazin-1-yl)-1,8-naphthyridine-3-carbonitrile] had an MIC of 25 µg/mL.
Same read-out and setting: with `N#Cc1cc2cccnc2nc1N1CCN(C(=O)CNc2ccc(Cl)cc2Cl)CC1` [ANC-13, 2-(4-((2,4-Dichlorophenyl)glycyl)piperazin-1-yl)-1,8-naphthyridine-3-carbonitrile] the figure was 50 µg/mL.
Take `N#Cc1cc2cccnc2nc1N1CCN(C(=O)CNc2ccc(F)c(F)c2)CC1` [ANC-14, 2-(4-((3,4-Difluorophenyl)glycyl)piperazin-1-yl)-1,8-naphthyridine-3-carbonitrile]: the MIC against Mtb H37Rv strain (setting [1]) was over 50 µg/mL.
`N#Cc1cc2cccnc2nc1N1CCNCC1` [ANI-1, 2-(Piperazin-1-yl)-1,8-naphthyridine-3-carbonitrile]: in the assay with Mtb H37Rv strain (setting [1]), the MIC amounted to 25 µg/mL.
The same measure, in the same setting: the figure for `N#Cc1cc2cccnc2nc1N1CCN(C(=O)CCl)CC1` [ANI-2, 2-(4-(2-Chloroacetyl)piperazin-1-yl)-1,8-naphthyridine-3-carbonitrile] is 25 µg/mL.
With `CC[C@@H](CO)NCCN[C@@H](CC)CO` [Ethambutol, reference compound], the lowest concentration to inhibit growth in the assay on Mtb H37Rv strain (setting [1]) (MIC) was 6.25 µg/mL.
The same measure, in the same setting: the figure for `NNC(=O)c1ccncc1` [Isoniazid, reference compound] is 0.36 µg/mL.
With `CO[C@H]1/C=C/O[C@@]2(C)Oc3c(C)c(O)c4c(O)c(c(/C=N/N5CCN(C)CC5)c(O)c4c3C2=O)NC(=O)/C(C)=C\C=C\[C@H](C)[C@H](O)[C@@H](C)[C@@H](O)[C@@H](C)[C@H](OC(C)=O)[C@@H]1C` [Rifampicin, reference compound], the “inhibition against Mtb H37Rv” value in the assay on Mtb H37Rv is recorded as 98%. The compound further gave an MIC with Mtb H37Rv strain (setting [1]) of 3.13 µg/mL.
Regarding `Nc1ccc(C(=O)O)c(O)c1` [p-Amino salicylic acid, reference compound], the lowest concentration to inhibit growth against Mtb H37Rv strain (setting [1]) (MIC) was 12.5 µg/mL.

The term MIC denotes the lowest concentration that inhibits growth of the organism. The low end stands for greater potency, the high end for weaker potency. For orientation: IC50 means the concentration at which inhibition is half-maximal.

Source of the values: article PMC11255784 (RSC Advances, 2024).
